For experiment [1], the species on record is Homo sapiens. Put plainly: Inhibition of 10 uM ADP induced platelet aggregation in human platelet rich citreated plasma (PRP). The experiment is classed as functional. An outline of the steps:
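Aggregation is read as the increase in light transmission in an aggregometer, with platelets used within 3 h of collection. IC50 comes from regression of dose-response curves for inhibition of maximal aggregation, adjusted against a standard run in each experiment.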

For experiment [2], the target named is Integrin alpha-5/beta-1 (Homo sapiens, UniProt P05556+P08648). Put plainly: Binding affinity against integrin alpha5-beta1 in enzyme linked immunosorbent assay (ELISA). In kind it is protein-complex assay. A general note: ELISA stands for enzyme-linked immunosorbent assay.
Experiment [3] concerns the target Integrin alpha-IIb/beta-3 (Homo sapiens, UniProt P05106+P08514). Put plainly: Binding affinity against integrin alpha 2b-beta 3 in enzyme linked immunosorbent assay (ELISA). In kind it is protein-complex assay. An outline of the steps: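 Purified human platelet αIIbβ3 (from outdated platelets, octyl glucoside extract) in TBS with 20 mM octyl glucoside, 2 mM MgCl2 and 2 mM CaCl2 binds to plate-coated human fibrinogen (10 µg/mL in TBS) with 10-fold serial peptide dilutions for 3 h at room temperature. Bound receptor is detected with rabbit anti-αIIbβ3, then HRP anti-rabbit IgG, with o-phenylenediamine/H2O2 at pH 5.0. IC50 is reported.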

Experiment [4] deals with Integrin alpha-V/beta-5 (Homo sapiens, UniProt P06756+P18084). The experiment is described as follows: Binding affinity against integrin alpha V-beta5 in enzyme linked immunosorbent assay (ELISA). The experiment is classed as protein-complex assay. An outline of the steps: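 It is added to wells coated with human vitronectin in 0.1 M carbonate, pH 9.6, with 10-fold serial peptide dilutions for 3 h at room temperature. Detection uses rabbit anti-VnR, HRP anti-rabbit IgG and o-phenylenediamine/H2O2.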

The species named for experiment [5] is Canis familiaris. Put plainly: Effect of compound on template bleeding time in dogs. The experiment is classed as functional, Canis lupus familiaris.

Where a SMILES comes first, the peptide text is derived from it. Bridges are numbered along the chain shown (N, C = ends).

Integrin alpha-IIb/beta-3, sequence (P05106 27-788 limits assumed): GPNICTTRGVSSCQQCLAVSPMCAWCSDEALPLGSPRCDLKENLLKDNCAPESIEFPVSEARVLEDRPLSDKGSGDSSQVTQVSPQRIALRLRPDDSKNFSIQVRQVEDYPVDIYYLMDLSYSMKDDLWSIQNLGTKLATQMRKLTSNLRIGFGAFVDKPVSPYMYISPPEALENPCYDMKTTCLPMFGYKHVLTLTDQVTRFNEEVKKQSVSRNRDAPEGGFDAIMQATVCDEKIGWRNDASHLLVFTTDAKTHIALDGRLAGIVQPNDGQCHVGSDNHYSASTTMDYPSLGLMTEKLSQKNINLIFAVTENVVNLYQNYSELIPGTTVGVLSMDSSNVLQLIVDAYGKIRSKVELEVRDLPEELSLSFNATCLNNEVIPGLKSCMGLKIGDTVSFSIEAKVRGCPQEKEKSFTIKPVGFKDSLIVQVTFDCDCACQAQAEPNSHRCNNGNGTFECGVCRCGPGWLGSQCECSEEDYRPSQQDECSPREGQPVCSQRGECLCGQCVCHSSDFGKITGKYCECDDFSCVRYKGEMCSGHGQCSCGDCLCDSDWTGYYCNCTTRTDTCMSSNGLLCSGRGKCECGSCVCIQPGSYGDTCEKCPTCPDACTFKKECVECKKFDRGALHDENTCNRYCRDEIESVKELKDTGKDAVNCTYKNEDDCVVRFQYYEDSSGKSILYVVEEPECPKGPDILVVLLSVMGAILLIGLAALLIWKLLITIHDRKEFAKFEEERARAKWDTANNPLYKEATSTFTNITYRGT
Integrin alpha-IIb/beta-3, sequence (P08514 32-887 limits assumed): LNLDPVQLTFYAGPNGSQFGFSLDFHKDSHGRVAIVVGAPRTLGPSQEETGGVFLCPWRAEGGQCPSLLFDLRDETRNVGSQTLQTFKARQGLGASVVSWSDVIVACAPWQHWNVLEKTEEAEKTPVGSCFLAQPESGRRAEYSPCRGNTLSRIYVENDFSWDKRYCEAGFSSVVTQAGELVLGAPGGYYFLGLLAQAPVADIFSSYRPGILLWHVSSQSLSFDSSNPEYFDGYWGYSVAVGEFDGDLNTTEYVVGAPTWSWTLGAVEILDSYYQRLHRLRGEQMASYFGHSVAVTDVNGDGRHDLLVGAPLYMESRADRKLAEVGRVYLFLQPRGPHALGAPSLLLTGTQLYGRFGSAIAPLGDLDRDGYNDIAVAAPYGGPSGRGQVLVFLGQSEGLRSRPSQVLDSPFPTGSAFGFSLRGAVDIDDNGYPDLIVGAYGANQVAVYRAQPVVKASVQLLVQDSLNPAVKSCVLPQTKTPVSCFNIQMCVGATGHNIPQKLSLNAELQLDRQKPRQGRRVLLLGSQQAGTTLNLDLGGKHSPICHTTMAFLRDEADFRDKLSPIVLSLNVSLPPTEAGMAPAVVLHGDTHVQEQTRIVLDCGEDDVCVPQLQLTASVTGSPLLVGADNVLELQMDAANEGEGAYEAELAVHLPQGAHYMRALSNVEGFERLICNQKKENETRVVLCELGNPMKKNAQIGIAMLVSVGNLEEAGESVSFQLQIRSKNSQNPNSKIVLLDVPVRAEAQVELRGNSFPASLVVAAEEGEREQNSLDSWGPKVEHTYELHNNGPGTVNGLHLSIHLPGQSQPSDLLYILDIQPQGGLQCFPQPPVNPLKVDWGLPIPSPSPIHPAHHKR
Integrin alpha-IIb/beta-3, sequence (P08514 891-1039 limits assumed): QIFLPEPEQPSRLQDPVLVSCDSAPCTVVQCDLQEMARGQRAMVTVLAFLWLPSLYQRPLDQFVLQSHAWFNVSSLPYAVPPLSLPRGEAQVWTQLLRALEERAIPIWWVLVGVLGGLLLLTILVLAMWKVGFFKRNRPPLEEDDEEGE
Integrin alpha-5/beta-1, sequence (P05556 21-798 limits assumed): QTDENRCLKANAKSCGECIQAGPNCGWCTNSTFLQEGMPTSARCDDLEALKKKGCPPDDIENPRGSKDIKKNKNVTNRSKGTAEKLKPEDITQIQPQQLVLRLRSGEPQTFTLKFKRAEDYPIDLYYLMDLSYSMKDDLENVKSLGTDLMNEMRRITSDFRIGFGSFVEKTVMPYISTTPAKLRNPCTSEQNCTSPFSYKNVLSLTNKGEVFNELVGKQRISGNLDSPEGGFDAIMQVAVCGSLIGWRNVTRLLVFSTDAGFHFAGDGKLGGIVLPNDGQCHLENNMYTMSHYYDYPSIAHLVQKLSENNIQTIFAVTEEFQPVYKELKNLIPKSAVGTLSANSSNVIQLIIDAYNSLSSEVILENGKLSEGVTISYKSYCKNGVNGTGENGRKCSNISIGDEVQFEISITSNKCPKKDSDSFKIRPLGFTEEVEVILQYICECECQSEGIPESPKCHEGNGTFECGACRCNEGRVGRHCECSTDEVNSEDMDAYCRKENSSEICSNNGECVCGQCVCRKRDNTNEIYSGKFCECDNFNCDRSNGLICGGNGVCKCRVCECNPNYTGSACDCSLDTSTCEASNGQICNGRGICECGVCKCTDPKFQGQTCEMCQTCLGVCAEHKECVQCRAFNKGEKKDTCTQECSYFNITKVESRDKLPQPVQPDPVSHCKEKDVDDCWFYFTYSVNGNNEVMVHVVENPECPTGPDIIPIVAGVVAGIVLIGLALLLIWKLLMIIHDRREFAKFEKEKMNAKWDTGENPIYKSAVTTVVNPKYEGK
Integrin alpha-5/beta-1, sequence (P08648 42-894 limits assumed): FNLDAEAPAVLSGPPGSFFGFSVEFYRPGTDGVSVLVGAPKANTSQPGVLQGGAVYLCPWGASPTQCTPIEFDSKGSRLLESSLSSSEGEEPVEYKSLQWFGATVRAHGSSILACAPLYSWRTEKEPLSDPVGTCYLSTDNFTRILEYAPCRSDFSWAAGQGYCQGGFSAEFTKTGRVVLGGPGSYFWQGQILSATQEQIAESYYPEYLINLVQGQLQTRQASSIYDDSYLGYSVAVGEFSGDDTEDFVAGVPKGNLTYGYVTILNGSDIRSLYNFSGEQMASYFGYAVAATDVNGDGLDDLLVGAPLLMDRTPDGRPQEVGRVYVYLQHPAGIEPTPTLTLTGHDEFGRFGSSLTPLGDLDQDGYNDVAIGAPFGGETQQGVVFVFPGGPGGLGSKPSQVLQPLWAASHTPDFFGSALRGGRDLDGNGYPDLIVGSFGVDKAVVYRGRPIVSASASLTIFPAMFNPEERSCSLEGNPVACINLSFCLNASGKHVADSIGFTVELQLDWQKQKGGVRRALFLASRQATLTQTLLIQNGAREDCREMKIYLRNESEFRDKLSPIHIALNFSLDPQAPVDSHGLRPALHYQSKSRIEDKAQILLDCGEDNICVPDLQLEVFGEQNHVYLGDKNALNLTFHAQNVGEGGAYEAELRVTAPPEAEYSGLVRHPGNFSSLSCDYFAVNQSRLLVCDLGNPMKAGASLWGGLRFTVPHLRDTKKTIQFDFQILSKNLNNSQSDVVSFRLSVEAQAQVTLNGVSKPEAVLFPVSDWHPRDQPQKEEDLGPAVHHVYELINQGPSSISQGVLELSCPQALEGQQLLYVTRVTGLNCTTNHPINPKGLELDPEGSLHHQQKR
Integrin alpha-5/beta-1, sequence (P08648 895-1049 limits assumed): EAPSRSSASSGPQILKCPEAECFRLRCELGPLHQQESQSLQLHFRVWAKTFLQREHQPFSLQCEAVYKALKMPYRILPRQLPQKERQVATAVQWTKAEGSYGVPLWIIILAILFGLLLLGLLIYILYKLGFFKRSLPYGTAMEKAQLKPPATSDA

`CCOc1ccc(C[C@@H]2NC(=O)[C@H](CC(=O)O)NC(=O)CNC(=O)[C@H](CCCN=C(N)N)NC(=O)[C@@H]3CCCN3C(=O)[C@H](CC(N)=O)NC(=O)[C@@H](NC(C)=O)CSSC[C@@H](C(N)=O)NC(=O)[C@H](CCCN=C(N)N)NC2=O)cc1`: the IC50 – broadly, the concentration at which inhibition is half-maximal – amounted to 220 nM in experiment [1], 10000 nM in experiment [2], 4 nM in experiment [3] and 8400 nM in experiment [4].
For the compound `COc1ccc(C[C@@H]2NC(=O)[C@H](CC(=O)O)NC(=O)CNC(=O)[C@H](CCCNC(=N)N)NC(=O)[C@@H]3CCCN3C(=O)[C@H](CC(N)=O)NC(=O)[C@@H](NC(C)=O)CSSC[C@@H](C(N)=O)NC(=O)[C@H](C)NC2=O)cc1`, the Bleeding time in experiment [5] is greater than 30 min.
On the same count and under the same terms, the value for `COc1ccc(C[C@@H]2NC(=O)[C@H](CC(=O)O)NC(=O)CNC(=O)[C@H](CCCNC(=N)N)NC(=O)[C@@H]3CCCN3C(=O)[C@H](CC(N)=O)NC(=O)[C@@H](NC(C)=O)CSSC[C@@H](C(N)=O)NC(=O)[C@H](CCC(=O)O)NC2=O)cc1` was greater than 30 min.
On the same count and under the same terms, then `COc1ccc(C[C@@H]2NC(=O)[C@H](CC(=O)O)NC(=O)CNC(=O)[C@H](CCCN=C(N)N)NC(=O)[C@@H]3CCCN3C(=O)[C@H](CC(N)=O)NC(=O)[C@@H](NC(C)=O)CSSC[C@@H](C(N)=O)NC(=O)[C@H](CCCN=C(N)N)NC2=O)cc1`, with 3 min; and `COc1ccc(C[C@@H]2NC(=O)[C@H](CC(=O)O)NC(=O)CNC(=O)[C@H](CCCNC(=N)N)NC(=O)[C@@H]3CCCN3C(=O)[C@H](CC(N)=O)NC(=O)[C@@H](NC(C)=O)CSSC[C@@H](C(N)=O)NC(=O)[C@H](CC(C)C)NC2=O)cc1`, with 21 min.
`CC[C@H](C)[C@@H]1NC(=O)[C@@H](NC(C)=O)CSSC[C@@H](C(N)=O)NC(=O)[C@H](CCCN=C(N)N)NC(=O)[C@H](Cc2ccc([N+](=O)[O-])cc2)NC(=O)[C@H](CC(=O)O)NC(=O)CNC(=O)[C@H](CCCN=C(N)N)NC(=O)[C@@H]2CCCN2C1=O`: the IC50 was 210 nM in experiment [1], 1200 nM in experiment [2], 430 nM in experiment [3] and 4300 nM in experiment [4].
For `COc1ccc(C[C@@H]2NC(=O)[C@H](CC(=O)O)NC(=O)CNC(=O)[C@H](CCCCN)NC(=O)[C@@H]3CCCN3C(=O)[C@H](CC(N)=O)NC(=O)[C@@H](NC(C)=O)CSSC[C@@H](C(N)=O)NC(=O)[C@H](CCCN=C(N)N)NC2=O)cc1`, the Bleeding time in experiment [5] was 3.5 min.
Consider `CC[C@H](C)[C@@H]1NC(=O)[C@@H](NC(C)=O)CSSC[C@@H](C(N)=O)NC(=O)[C@H](CCCN=C(N)N)NC(=O)[C@H](Cc2ccccc2)NC(=O)[C@H](CC(=O)O)NC(=O)CNC(=O)[C@H](CCCN=C(N)N)NC(=O)[C@@H]2CCCN2C1=O` (Ac-CIPRGDFRC-NH2; disulfide 1-9), for which the 50% inhibitory concentration (IC50) was found to be 450 nM in experiment [1], 2100 nM in experiment [2], 14 nM in experiment [3] and 10000 nM in experiment [4].
As to `CC[C@H](C)[C@@H]1NC(=O)[C@@H](NC(C)=O)CSSC[C@@H](C(N)=O)NC(=O)[C@H](CCCNC(=N)N)NC(=O)[C@H](Cc2ccc(O)cc2)NC(=O)[C@H](CC(=O)O)NC(=O)CNC(=O)[C@H](CCCNC(=N)N)NC(=O)[C@@H]2CCCN2C1=O` (Ac-CIPRGDYRC-NH2; disulfide 1-9), the results for the IC50 in experiment [2], in experiment [3] and in experiment [4] were 4500 nM, 3 nM and greater than 10000 nM, respectively.

The record behind these values is ChEMBL document CHEMBL1127482 (J Med Chem, 1994).
